# PMI act hi M6P = activators of human phosphomannose isomerase at near-saturating mannose 6-phosphate. coupled PMI enzyme assay, resazurin fluorescence, 20 min; active compounds read high; 1 = untreated enzyme, 0 = substrate-free blank. activation factor at 20 µM. 0.34% of 190,000 active. AID 1216;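 active = activation factor of 2 or more at 20 µM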
#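 Material: human phosphomannose isomerase with PGI, G6PDH, diaphorase coupling enzymes / Reagent: Man-6-P substrate 1.0 mM / Dosing: single compound dose of 20 µM, 1% DMSO final / Incubation: enzyme reaction with compound 20 min at room temperature / Signal: resorufin fluorescence (Ex 544/Em 590 nm) from resazurin via diaphorase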
# Rad51 HR inh = Rad51 (human) homologous recombination inhibition; 0.085% of 200,000 active; inhibition, % at 10 µM; hRad51 DNA strand exchange, fluorescence dequenching; Q06609; AID 1385;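 active = inhibition above 40% at the single screening dose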
# Target sequence (Q06609 whole entry, looked up): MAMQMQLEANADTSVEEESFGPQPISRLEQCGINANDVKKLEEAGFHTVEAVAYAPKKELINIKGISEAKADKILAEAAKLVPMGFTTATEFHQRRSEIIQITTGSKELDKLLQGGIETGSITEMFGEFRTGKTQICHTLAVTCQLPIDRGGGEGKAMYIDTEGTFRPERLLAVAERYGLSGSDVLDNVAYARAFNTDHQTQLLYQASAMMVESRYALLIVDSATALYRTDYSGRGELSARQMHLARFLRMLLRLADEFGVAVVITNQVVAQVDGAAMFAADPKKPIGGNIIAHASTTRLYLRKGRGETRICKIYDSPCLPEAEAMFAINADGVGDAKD
#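 material = hRad51 filaments on single-stranded DNA | timing = filaments 15 min 37 °C, then compound 30 min | signal = FRET fluorescence dequenching, excitation 485 nm, emission 520 nm | benchmarks = control wells and blank wells on each plate | evaluation = percent inhibition relative to plate controls and blanks | compound = 10 µM final, single point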
# m-calpain inh = blocks pig calpain II enzyme activity; purified calpain II, fluorogenic peptide substrate, 30 min; inhibition, % at 16 µM; 0.37% of 220,000 active; AID 1236;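 active = inhibition above about 50%, limit read from the data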
# PMI activator = phosphomannose isomerase (human) activation. purified human PMI, coupled resazurin fluorescence, 20 min; active compounds read high; 1 = vehicle control, 0 substrate-free wells. activation factor at 20 µM. 0.005% of 190,000 active. AID 1214;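 active = activation factor of 2 or more at 20 µM, relative to plate controls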
# WT yeast gro inh = growth inhibition of WT yeast, mitochondrial fusion screen; inhibition, % at 10 µM; mitochondrial fusion phenotypic screen, WT strain; 2.1% of 190,000 active; in the data active = inhibition above about 58%; tested in S. cerevisiae
# L major viab = Leishmania major promastigote growth inhibition. Leishmania major promastigotes, resazurin fluorescence viability. inhibition, % at 10 µM. 9% of 200,000 active; in the data active = inhibition above about 50%;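 note: promastigotes grown with compound for 44 hours at 28 °C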
# A number is an active result; – = inactive; · = no result shown. Shown are actives, neighbours in structure and some others; about 9.8% of the full set was active somewhere.
SMILES,PMI act hi M6P,Rad51 HR inh,m-calpain inh,PMI activator,WT yeast gro inh,L major viab
CCCc1[nH][nH]c(=O)c1C(c1ccc(Cl)cc1)C(C#N)C#N (stereo not drawn),–,–,–,–,–,–
C=C(C)C1CC=C(C)/C(=N/NC(=O)c2cccs2)C1 (stereo not drawn),–,–,–,–,–,–
O=C(NCc1cccs1)c1ccc(Cl)c(S(=O)(=O)N2CCCC2)c1,–,–,–,–,–,–
COC(=O)c1c(NC(=O)CN2CCC3(O)CCCCC3C2c2cc(OC)ccc2OC)sc(C)c1C (stereo not drawn),–,–,–,–,74,–
CC1CN(C2CCN(C(=O)COc3ccc(Cl)cc3)CC2)CC(C)O1 (stereo not drawn),–,–,–,–,–,92
COCCN(CCOC)S(=O)(=O)c1ccc(C(=O)Nc2nc(-c3ccncc3)cs2)cc1,–,–,–,–,–,85
CCOc1ccc(CN2CCN(C/C=C/c3ccc(OC)cc3)CC2CCO)cc1 (stereo not drawn),–,–,–,–,–,–
CN=C(NC1CCCCC1)c1ccc(Cl)cc1,–,·,–,–,–,–
Cc1ncc(CN2CCC(CO)(Cc3ccccc3)CC2)s1,–,–,–,–,–,89
O=c1c2c([nH]c3ccccc13)CCCCCC2,–,–,–,–,–,64
Cc1ncc([N+](=O)[O-])n1Cc1ccc(Cl)cc1,·,–,–,·,–,82.6
Cc1cc(C)c(C)c(OCC(=O)N2CCOCC2)c1,–,–,–,–,–,–
CN(C)S(=O)(=O)c1ccc(C(=O)Nc2nnc(-c3ccc4c(c3)CCCC4)o2)cc1,–,–,–,–,68,98
CC(C)C(c1nnnn1Cc1ccccc1)N1CCN(Cc2ccc3c(c2)OCO3)CC1 (stereo not drawn),–,–,–,–,–,88.7
O=C(O)c1ccccc1/C=N/Nc1ccc(S(=O)(=O)N2CCCC2)cc1[N+](=O)[O-],·,–,–,·,·,·
O=C(CN1C(=O)C2C3CCC(C3)C2C1=O)N1CCN(Cc2ccccc2)CC1 (stereo not drawn),·,–,–,·,–,–
Cc1ccc(NP(=O)(Nc2ccc(C)cc2)Nc2ccc(C)cc2)cc1,–,–,–,–,–,58
CCOc1c(Cl)cc(/C=N/NC(N)=S)cc1OC,–,–,–,–,–,–
Cc1cc(Cl)ccc1OCC(=O)Nc1nc(-c2cccs2)cs1,–,–,–,–,60,–
CCCCCCCCCCCCCCCC[n+]1cccc2ccccc21,–,–,99,–,–,100
Cc1ccccc1-n1ncc(C(C)NC(=O)c2ccccc2)c1C (stereo not drawn),–,–,–,–,–,–
O=C(c1ccc2c3c(cccc13)CC2)C1CCCN(C(=O)c2ccc[n+]([O-])c2)C1 (stereo not drawn),·,–,–,·,·,·
CSc1ccccc1NC(=O)Cn1nc([N+](=O)[O-])cc1C,–,–,–,–,–,–
Cc1ccc(S(=O)(=O)N(C)C)cc1NC(=S)N1CCN(Cc2ccc3c(c2)OCO3)CC1,–,–,–,–,–,84
CN(C)c1nc2ncn(Cc3ccccc3)c2c(=O)[nH]1,·,·,–,·,·,·
SMILES,PMI act hi M6P,Rad51 HR inh,m-calpain inh,PMI activator,WT yeast gro inh,L major viab
CCn1c(C(=O)N2CCCC(C(=O)NCCc3ccc(C)cc3)C2)cc2sccc21 (stereo not drawn),–,–,–,–,–,–
Cc1ccc(NCC(=O)N/N=C\c2ccc[nH]2)cc1,·,–,–,·,·,·
Nc1c2c(nc3ccc(Br)cc13)N(Cc1ccccc1)CC2,–,·,–,–,–,94.1
CCC[N+](CC#Cc1ccccc1)(CCC)CC(=O)OC,–,–,–,–,–,–
S=C(NCCc1ccccn1)Nc1ccc(Cl)cc1Cl,–,·,–,–,–,–
COc1ccc(CC(=O)O/N=C(\N)c2ccccn2)cc1,·,·,–,·,·,·
Cc1c(NC(=O)CN2c3ccccc3CC2C)c(=O)n(-c2ccccc2)n1C (stereo not drawn),–,–,–,–,–,–
CCOC(=O)C1=C(N)N(c2ccccc2Oc2ccccc2)C(=O)C1,–,–,–,–,–,–
C/C(=N\NC(=O)NC1CCCCC1)C1CCCCC1,–,–,–,–,–,95
Cc1nc2cc(NC(=O)CCS(=O)(=O)c3ccccc3)ccc2s1,–,–,–,–,–,–
Cc1ccc(NCc2nnc(SCC(=O)O)n2Cc2ccccc2)cc1Cl,–,–,–,–,–,–
COc1ccc([C@H]2/C=C\CN(S(=O)(=O)c3ccc4ccccc4c3)[C@@H](C)C(=O)N2Cc2ccc(F)cc2)cc1,·,–,·,·,·,·
CN1c2ccsc2/C(=N/NC(=O)c2c(F)cccc2F)CS1(=O)=O,–,–,–,–,–,–
CCOc1ccccc1NC(=S)NCCc1ccc(F)cc1,–,–,–,–,62.0,–
CCOC(=O)C1=C(N)n2c(s/c(=C\c3cccs3)c2=O)=C(C(=O)OCC)C1c1cccs1 (stereo not drawn),–,–,–,–,–,–
CC1CCc2nc(NC(=O)CN3CCN(c4ccccc4)CC3)sc2C1 (stereo not drawn),–,–,–,–,–,–
OCCNc1nc(Nc2ccccc2)nc(Nc2ccccc2)n1,–,–,–,–,–,–
c1ccc(-c2nnc(CSc3nnc(-c4ccncc4)n3Cc3ccco3)o2)cc1,–,·,–,–,82,–
COc1ccccc1OCCSc1nnc(C)n1-c1ccccc1,–,–,–,–,–,73.0
Cn1c(-c2c(N)n(-c3ccccc3)c3nc4ccccc4nc23)nc2ccccc21,–,–,–,–,59,75
O=C1CN(C(=O)Cn2ncc(Cl)c(Cl)c2=O)c2ccccc2N1,–,–,–,–,–,74
CCN(CC)S(=O)(=O)c1ccc(/C=C/C(=O)Nc2ccc(F)cc2F)cc1,–,–,–,–,–,56
COc1cc(SC)ccc1C(=O)Nc1nccs1,–,–,–,–,–,–
CCOc1ccc(CCNC(=O)COC(=O)c2ccc(OC)c(OC)c2OC)cc1OCC,–,–,–,–,–,66
COc1ccc(NC(=O)Cc2coc3cc(C)ccc23)cc1S(=O)(=O)N1CCOCC1,–,–,–,–,–,–
CC1CN(CCC(=O)Nc2ccc3c(c2)CCC3)CC(C)O1 (stereo not drawn),–,–,–,–,–,86
COc1cccc(/C=N/NC(=O)c2ccc(=O)[nH]n2)c1O,·,–,–,·,·,·
Cn1ccnc1SCC(=O)c1ccc(Br)cc1,–,–,–,–,67,–
O=C(Nc1nnc(-c2ccc(Cl)s2)o1)C1CC1,–,–,–,–,–,61
